Results of several laboratories.
Read-out: ABTS scavenging

Structure (SMILES) | assay | IC50
O=C(Cc1c[nH]c2ccccc12)Nc1ccc(Br)cc1 |  | 0.58 µM
Clc1ccc2[nH]c(-c3ccccc3OCc3ccccc3)nc2c1 | absorbance | 1.78 µM
Cc1cc(C(C)(C)C)c(O)c(C(C)(C)C)c1 |  | 6.99 µg/mL
O=C(O)c1cc(O)c(O)c(O)c1 | absorbance | 8.19 µM
O=C(Cc1c[nH]c2ccccc12)Nc1ccc(F)cc1F |  | 1.31 µM
COc1ccc(-c2nc3ccccc3[nH]2)cc1OCc1ccccc1 | absorbance | 1.76 µM
CCCCOc1ccc(NC(=O)Cc2c[nH]c3ccccc23)cc1 |  | 1.78 µM
O=C(OC[C@H]1O[C@@H](OC(=O)c2cc(O)c(O)c(O)c2)[C@H](OC(=O)c2cc(O)c(O)c(O)c2)[C@@H](OC(=O)c2cc(O)c(O)c(O)c2)[C@@H]1O)c1cc(O)c(O)c(O)c1 | absorbance | 3.59 µM
COc1ccc(-c2nc3cc(F)ccc3[nH]2)cc1OCc1ccccc1 | absorbance | 1.72 µM
O=C(Cc1c[nH]c2ccccc12)Nc1cccc(I)c1 |  | 1.15 µM
COc1cc(-c2oc3cc(O)cc(O)c3c(=O)c2O[C@@H]2O[C@H](CO)[C@@H](O)[C@H](O)[C@H]2O)ccc1O | absorbance | 15.3 µM
Cc1cc2nc(-c3ccccc3OCc3ccccc3)[nH]c2cc1C | absorbance | 1.78 µM
Cc1ccc(NC(=O)Cc2c[nH]c3ccccc23)c(C)c1 |  | 1.9 µM
O=c1oc2c(O)c(O)cc3c(=O)oc4c(O)c(O)cc1c4c23 | absorbance | 5.76 µM
COc1ccc(-c2nc3cc(C)c(C)cc3[nH]2)cc1OCc1ccccc1 | absorbance | 1.83 µM
